Results published in ChEMBL document CHEMBL1126975 (J Med Chem, 1993).

Columns and labels:
[1] = target: T1, Amine oxidase [flavin-containing] B (Rattus norvegicus, UniProt P19643); experiment: In vitro inhibitory activity on rat brain MAO-B.
T1 sequence (P19643 whole entry): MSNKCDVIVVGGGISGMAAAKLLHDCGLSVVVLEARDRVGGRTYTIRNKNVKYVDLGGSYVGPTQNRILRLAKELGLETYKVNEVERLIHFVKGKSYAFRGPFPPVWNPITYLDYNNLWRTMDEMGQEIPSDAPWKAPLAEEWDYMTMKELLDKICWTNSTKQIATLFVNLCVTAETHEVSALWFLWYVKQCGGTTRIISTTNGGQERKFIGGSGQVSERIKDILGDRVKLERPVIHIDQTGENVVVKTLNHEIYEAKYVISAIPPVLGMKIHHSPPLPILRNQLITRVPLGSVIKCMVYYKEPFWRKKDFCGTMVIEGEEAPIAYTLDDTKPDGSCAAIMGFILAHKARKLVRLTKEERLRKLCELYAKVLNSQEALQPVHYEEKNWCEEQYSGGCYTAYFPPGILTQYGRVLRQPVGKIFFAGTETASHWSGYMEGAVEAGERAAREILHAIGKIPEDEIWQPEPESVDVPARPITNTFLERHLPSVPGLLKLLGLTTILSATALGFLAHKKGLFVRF
Summary of the method: (§1)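 Radiochemical assay at 37 °C, pH 7.4: MAO A with 10 μM [14C]5-HT, MAO B with 5 μM [14C]PEA. Drug preincubated 20 min with enzyme. Three experiments in duplicate.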

[2] = target: T2, Amine oxidase [flavin-containing] A (Rattus norvegicus, UniProt P21396); experiment: In vitro inhibitory activity on rat brain by monoamine oxidase A (MAO-A); summary of the method: as §1
T2 sequence (P21396 whole entry): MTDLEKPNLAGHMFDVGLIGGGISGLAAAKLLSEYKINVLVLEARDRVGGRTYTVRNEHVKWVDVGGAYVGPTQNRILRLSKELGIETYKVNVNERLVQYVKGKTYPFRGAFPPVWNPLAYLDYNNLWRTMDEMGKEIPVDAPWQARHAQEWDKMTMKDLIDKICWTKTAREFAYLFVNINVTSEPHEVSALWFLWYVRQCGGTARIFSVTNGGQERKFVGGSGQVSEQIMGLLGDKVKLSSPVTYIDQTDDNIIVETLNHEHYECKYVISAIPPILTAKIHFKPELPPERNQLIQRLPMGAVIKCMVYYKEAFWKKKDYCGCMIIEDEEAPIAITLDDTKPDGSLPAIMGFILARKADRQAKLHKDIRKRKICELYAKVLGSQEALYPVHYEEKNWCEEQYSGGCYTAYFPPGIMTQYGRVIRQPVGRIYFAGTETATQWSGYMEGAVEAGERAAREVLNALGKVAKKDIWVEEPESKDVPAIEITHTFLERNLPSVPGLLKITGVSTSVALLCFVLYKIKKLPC

[3] = target: T2, Amine oxidase [flavin-containing] A; experiment: In Vitro evaluation for the inhibitory activity on rat brain by MAO-A at 100 uM; No Inhibition
Summary of the method: (§2)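 Male Sprague-Dawley rat brain crude mitochondrial fraction, 0.195 mg protein/mL. Radiochemical assay at 37 °C, pH 7.4: MAO A with 10 μM [14C]5-HT, MAO B with 5 μM [14C]PEA. Drug preincubated 20 min with enzyme. […] Three experiments in duplicate.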

[4] = target: T1, Amine oxidase [flavin-containing] B; experiment: Compound was evaluated for the time-dependence inhibition of MAO-B at 0 minute pre-incubation periods
Summary of the method: (§3)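 Male Sprague-Dawley rat brain crude mitochondrial fraction, MAO B. Drug preincubated with enzyme at 37 °C for 0, 20, 30 or 60 min, then radiochemical assay with 5 μM [14C]PEA at pH 7.4. IC50 read graphically from 9–12 concentrations; three experiments in duplicate.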

[5] = target: T1, Amine oxidase [flavin-containing] B; experiment: Compound was evaluated for the time-dependence inhibition of MAO-B at 20 minutes pre-incubation periods; summary of the method: as §3
[6] = target: T1, Amine oxidase [flavin-containing] B; experiment: Compound was evaluated for the time-dependence inhibition of MAO-B at 30 minutes pre-incubation periods; summary of the method: as §3
[7] = target: T1, Amine oxidase [flavin-containing] B; experiment: Compound was evaluated for the time-dependence inhibition of MAO-B at 60 minutes preincubation periods; summary of the method: as §3
[8] = target: T1, Amine oxidase [flavin-containing] B; experiment: Ex-Vivo Time course of evaluation for the percentage inhibition of MAO-B for 1 hr at single dose 5 mg/kg through oral gavage; format: organism-based; set-up: dose 5 mg/kg, route oral
Summary of the method: (§4)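 Fasted male Sprague-Dawley rats (150 g) dosed orally by gavage, drug suspended in Tween 80 plus 0.5% methylcellulose; vehicle controls. The 100 mg/kg arm was dosed daily for 9 days. Four rats per time point; brains frozen and homogenized in 0.1 M phosphate pH 7.4. Assayed at 37 °C with 8 μM [14C]PEA for 1 min; toluene/ethyl acetate extraction. Percent inhibition vs control, mean ± SEM.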

[9] = target: T2, Amine oxidase [flavin-containing] A; experiment: Compound was evaluated for the time-dependence inhibition of MAO-A at 60 minutes of preincubated period. values are same with or without pre-incubation
[10] = target: T1, Amine oxidase [flavin-containing] B; experiment: Ex-Vivo percentage inhibition of MAO-B after 24 hr single 5 mg/kg dose by oral gavage; format: organism-based; set-up: dose 5 mg/kg, route oral
Summary of the method: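 Ex vivo oral gavage in fasted male Sprague-Dawley rats (Tween 80 / 0.5% methylcellulose), four rats per group. Brain homogenate taken 24 h after dosing. MAO B assayed with 8 μM [14C]PEA, 1 min at 37 °C; percent inhibition vs vehicle control.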

[11] = target: T1, Amine oxidase [flavin-containing] B; experiment: Ex-Vivo Time course of evaluation for the percentage inhibition of MAO-B for 0.5 hr at single dose 5 mg/kg through oral gavage; format: organism-based; set-up: dose 5 mg/kg, route oral; summary of the method: as §4
[12] = target: T1, Amine oxidase [flavin-containing] B; experiment: Ex-Vivo Time course of evaluation for the percentage inhibition of MAO-B for 4 hr at single dose 5 mg/kg through oral gavage; format: organism-based; set-up: dose 5 mg/kg, route oral; summary of the method: as §4
[13] = Selectivity for B form was estimated by the ratio of IC50 (MAO A) at 60 min to that of (MAO B)
[14] = target: T1, Amine oxidase [flavin-containing] B; experiment: Ex-Vivo Time course of evaluation for the percentage inhibition of MAO-B for 48 hr at single dose 5 mg/kg through oral gavage; format: organism-based; set-up: dose 5 mg/kg, route oral; summary of the method: as §4
[15] = target: T2, Amine oxidase [flavin-containing] A; experiment: In Vitro evaluation for the inhibitory activity on rat brain by MAO-A at 100 uM; summary of the method: as §2
[16] = target: T1, Amine oxidase [flavin-containing] B; experiment: Ex-Vivo Time course of evaluation for the percentage inhibition of MAO-B for 1 hr at single dose 5 mg/kg through oral gavage (p<0.001); format: organism-based; set-up: dose 5 mg/kg, route oral; summary of the method: as §4
[17] = target: T1, Amine oxidase [flavin-containing] B; experiment: Ex-Vivo Time course of evaluation for the percentage inhibition of MAO-B for 4 hr at single dose 5 mg/kg through oral gavage [p<0.05 (Bonferroni''s test)]; format: organism-based; set-up: dose 5 mg/kg, route oral; summary of the method: as §4

| Structure (SMILES) | IC50 [1] | IC50 [2] | inhibition at 5 mg/kg [10] | inhibition at 5 mg/kg [11] | other results |
| --- | --- | --- | --- | --- | --- |
| COc1ccc(COc2ccc(-c3nn(CCC#N)c(=S)o3)cc2)cc1 | 910 nM | 4800 nM |  |  |  |
| N#CCCN1N=C(c2ccc(OCc3cccc(Cl)c3)cc2)OCC1=O | 13 nM | 13000 nM |  |  |  |
| Cc1ccc(COc2ccc(C3=NN(CCC#N)C(=O)CO3)cc2)cc1 | 320 nM | 250000 nM |  |  |  |
| O=c1oc(-c2ccc(OCc3ccccc3)cc2)nn1CCO | 3.7 nM | 140000 nM | 8% | 65% | IC50 [4]: 33 nM; IC50 [5]: 4.6 nM; IC50 [6]: 4.4 nM; IC50 [7]: 4.6 nM; inhibition at 5 mg/kg [8]: 82%; IC50 [9]: 140000 nM; inhibition at 5 mg/kg [12]: 70%; Selectivity [13]: 30400 |
| N#CCn1nc(-c2ccc(OCc3ccccc3)cc2)oc1=O | 60 nM |  |  |  | IC50 [3]: Not Active |
| N#CCCn1nc(-c2ccc(OCc3cccc(Cl)c3)cc2)oc1=S | 160 nM | 11000 nM |  |  |  |
| N#CCCn1nc(-c2ccc(OCc3ccccc3)cc2)sc1=O | 8 nM | 45000 nM | 15% | 44% | inhibition at 5 mg/kg [8]: 52%; inhibition at 5 mg/kg [14]: 9%; inhibition at 5 mg/kg [12]: 45% |
| N#CCCn1nc(-c2ccc(OCc3ccccc3)cc2)oc1=S | 4.4 nM | 12000 nM | 21% | 68% | IC50 [4]: 47 nM; IC50 [5]: 6.6 nM; IC50 [6]: 4.7 nM; IC50 [7]: 3.7 nM; inhibition at 5 mg/kg [8]: 84%; IC50 [9]: 12000 nM; inhibition at 5 mg/kg [14]: 8%; inhibition at 5 mg/kg [12]: 74%; Selectivity [13]: 3200 |
| COc1ccc(COc2ccc(C3=NN(CCC#N)C(=O)CO3)cc2)cc1 | 88 nM | 45000 nM |  |  |  |
| N#CCCN1N=C(c2ccc(OCc3ccccc3)cc2)OCC1=S | 140 nM | 25000 nM | -4% | 12% | inhibition at 5 mg/kg [8]: 3%; inhibition at 5 mg/kg [14]: 9%; inhibition at 5 mg/kg [12]: 5% |
| CC(C#N)n1nc(-c2ccc(OCc3ccccc3)cc2)oc1=O (centres undefined) | 48000 nM |  |  |  | inhibition at 100 µM [15]: 4% |
| N#CCCN1N=C(c2ccc(OCc3ccc([N+](=O)[O-])cc3)cc2)OCC1=O | 300 nM | 2000 nM |  |  |  |
| N#CCCn1nc(-c2ccc(OCc3ccc([N+](=O)[O-])cc3)cc2)oc1=O | 5500 nM | 11000 nM |  |  |  |
| COc1cccc(COc2ccc(-c3nn(CCC#N)c(=S)o3)cc2)c1 | 100 nM | 8100 nM |  |  |  |
| Cc1cccc(COc2ccc(-c3nn(CCC#N)c(=O)o3)cc2)c1 | 8 nM | 20000 nM | -3% | 6% | inhibition at 5 mg/kg [8]: 16%; inhibition at 5 mg/kg [14]: -3%; inhibition at 5 mg/kg [12]: 15% |
| N#CCCN1N=C(c2ccc(OCc3ccccc3)cc2)OCC1=O | 18 nM | 160000 nM | 23% | 21% | inhibition at 5 mg/kg [8]: 31%; inhibition at 5 mg/kg [14]: 16%; inhibition at 5 mg/kg [12]: 22% |
| Cc1ccc(COc2ccc(-c3nn(CCC#N)c(=S)o3)cc2)cc1 | 400 nM | 10000 nM |  |  |  |

Now from value to molecule, other results behind:

| IC50 [1] | IC50 [2] | inhibition at 5 mg/kg [10] | inhibition at 5 mg/kg [11] | Structure (SMILES) | other results |
| --- | --- | --- | --- | --- | --- |
| 490 nM |  |  |  | N#CCCCCn1nc(-c2ccc(OCc3ccccc3)cc2)oc1=O | IC50 [3]: Not Active |
| 100 nM | 3400 nM |  |  | N#CCCN1N=C(c2ccc(OCc3ccc(Cl)cc3)cc2)OCC1=O |  |
| 27 nM | 16000 nM |  |  | COc1ccc(COc2ccc(-c3nn(CCC#N)c(=O)o3)cc2)cc1 |  |
| 66 nM | 14000 nM |  |  | Cc1cccc(COc2ccc(-c3nn(CCC#N)c(=S)o3)cc2)c1 |  |
| 410 nM |  |  |  | N#CCCCn1nc(-c2ccc(OCc3ccccc3)cc2)oc1=O | IC50 [3]: Not Active |
| 31 nM | 40000 nM |  |  | Cc1cccc(COc2ccc(C3=NN(CCC#N)C(=O)CO3)cc2)c1 |  |
| 68 nM | 32000 nM |  |  | COc1cccc(COc2ccc(C3=NN(CCC#N)C(=O)CO3)cc2)c1 |  |
| 15 nM | 25000 nM | -3% | 9% | Cc1ccc(COc2ccc(-c3nn(CCC#N)c(=O)o3)cc2)cc1 | inhibition at 5 mg/kg [16]: 22%; inhibition at 5 mg/kg [17]: 14%; inhibition at 5 mg/kg [14]: 1% |
| 690 nM | 2700 nM |  |  | N#CCCn1nc(-c2ccc(OCc3ccc(Cl)cc3)cc2)oc1=S |  |
| 16 nM | 160000 nM | 8% | 27% | N#CCCn1nc(-c2ccc(OCc3ccccc3)cc2)sc1=S | inhibition at 5 mg/kg [8]: 18%; inhibition at 5 mg/kg [14]: 10%; inhibition at 5 mg/kg [12]: 8% |
| 4300 nM | 2600 nM |  |  | N#CCCn1nc(-c2ccc(OCc3ccc([N+](=O)[O-])cc3)cc2)oc1=S |  |
| 12 nM | 7400 nM | -7% | 1% | N#CCCn1nc(-c2ccc(OCc3cccc(Cl)c3)cc2)oc1=O | inhibition at 5 mg/kg [16]: 36%; inhibition at 5 mg/kg [17]: 29%; inhibition at 5 mg/kg [14]: 4% |
